High-throughput results: PubChem BioAssay, several laboratories
S1P4 ag – human S1P4 receptor agonism. activation, % at 4.98 µM. hit rate 0.35% among 220,000. AID 1509. S1P4-expressing cell line, agonist reporter assay. O95977; in the data active = activation above about 11%
S1P3 antagonist – antagonists of human S1P3 receptor; AID 485; hit rate 0.27% among 170,000; inhibition, % at 4.98 µM; CHO S1P3 NFAT-BLA reporter, FRET fluorescence, antagonist mode;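 active = inhibition above the plate cutoff, the mean inhibition of test wells on that plate plus 3 SD, cut at about 28% in these data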;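 also: cells challenged with S1P at its EC80 of 0.8 µM; blue over green emission ratio from cleaved BLA substrate after 4 h stimulation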
Target sequence (Q99500 whole entry, looked up): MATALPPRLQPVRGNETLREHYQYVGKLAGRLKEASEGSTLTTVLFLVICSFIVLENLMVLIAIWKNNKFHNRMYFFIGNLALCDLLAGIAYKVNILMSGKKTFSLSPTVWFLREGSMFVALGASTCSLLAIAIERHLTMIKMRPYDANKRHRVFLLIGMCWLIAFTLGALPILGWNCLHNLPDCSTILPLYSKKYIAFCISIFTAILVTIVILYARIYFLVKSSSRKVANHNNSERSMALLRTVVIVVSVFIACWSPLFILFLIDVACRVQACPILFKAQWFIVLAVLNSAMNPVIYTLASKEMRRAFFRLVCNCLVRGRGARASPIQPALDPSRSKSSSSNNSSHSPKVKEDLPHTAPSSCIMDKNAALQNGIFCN
S1P4 antag – blocks the human S1P4 receptor; inhibition, % at 4.98 µM; S1P4-expressing cells, antagonist mode, reporter read-out; hit rate 0.26% among 220,000; O95977; in the data active = inhibition above about 29%
MDM2 E3 inh – blocks human Mdm2 ubiquitin ligase activity | hit rate 0.11% among 210,000 | Q00987 | signal enhancement, % at 5 µM | cell-based MDM2 ubiquitination luciferase reporter, 2 h; 0 = plate control, 100 = twice control, blank-subtracted;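 active = signal enhancement of 30% or more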;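 also: luminescence tracks abundance of the self-degrading MDM2-luciferase fusion protein; higher signal means inhibition of MDM2 E3 ligase activity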
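test system = mammalian cells stably expressing self-ubiquitinating, self-degrading MDM2 E3–luciferase fusion | quantity = 2000 cells/well | incubation = cell settling 4 h, compound treatment 2 h, both 37 °C | signal = luminescence with SteadyLite reagent, 15 min at room temperature | evaluation = % enhancement relative to plate controls after blank subtraction | benchmarks = plate controls and plate blanks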
L major viab – Leishmania major promastigote growth inhibition. inhibition, % at 10 µM. hit rate 9% among 200,000. Leishmania major promastigotes, resazurin fluorescence viability; in the data active = inhibition above about 50%;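 also: promastigotes grown with compound for 44 hours at 28 °C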
A number is an active result; . = inactive; / = no result shown. Shown is part of a subset that was picked to be rich in hits.

SMILES	S1P4 ag	S1P3 antagonist	S1P4 antag	MDM2 E3 inh	L major viab
COc1ccc(OC)c(NC(=O)C2CCN(S(=O)(=O)c3c(C)noc3C)CC2)c1	.	/	.	.	.
CC(C)[N+]1=C2C=CC=CC=C2SC12C([N+](=O)[O-])=CC(=[N+]([O-])[O-])C=C2[N+](=O)[O-] (stereo unspecified)	.	.	.	.	/
COC(=O)c1ccc(CN2CCCCC2)cc1	.	.	.	.	/
CSC1=N/C(=C/c2cccnc2)C(=O)N1Cc1ccccc1	.	.	.	.	/
CCCn1c(=O)c(-c2nc3ccccc3[nH]2)c(O)c2ccccc21	.	.	.	.	.
O=C(CNC(=O)c1ccccc1F)N/N=C/c1cn[nH]c1-c1ccccc1	.	.	.	.	.
Cc1ccc(NC(=S)NCCN(C2CCCCC2)C2CCCC2)cc1C	.	.	.	.	64.2
Cc1ccc(C)c(NC(=O)C(=O)NCc2ccccn2)c1	.	.	.	.	64
O=C(Nc1ccc(O)cc1)c1ccc2c(c1)C(=O)N(Cc1ccco1)C2=O	.	.	.	.	60.6
Oc1c(C(c2cccs2)N2CCN(c3ccccc3)CC2)ccc2cccnc12 (stereo unspecified)	.	/	.	.	84
O=C(Nc1ccc([N+](=O)[O-])cc1)Nc1ccc(N2CCOCC2)c2nonc12	.	.	.	.	98
c1ccc(-c2c[n+]3c(n2-c2ccccc2)CCC3)cc1	.	.	.	.	/
Cc1cc(NC(=O)c2sccc2C)n(-c2cccc(Cl)c2)n1	.	.	.	.	.
CCOC(=O)C1=C(C)NC(C)=C(C(=O)OCC)C1c1sccc1C	.	/	.	.	96
c1ccc(-c2nc(NCc3cccnc3)c3oc4ccccc4c3n2)cc1	.	.	.	.	88
CCCOC(=O)c1ccc(NC(=O)c2cc(=O)[nH]c3ccccc23)cc1	.	.	.	.	/
O=C(NCc1ccco1)C1CCN(Cc2ccc(F)cc2)CC1	.	/	.	.	91.2
Cc1ccc(OS(=O)(=O)c2cn(C)c(=O)n(C)c2=O)cc1C	.	.	.	.	.
Cc1nc(Nc2ccc(C(=O)O)cc2)nc(Nc2ccc(C(=O)O)cc2)c1[N+](=O)[O-]	.	.	.	.	.
CN(C)/C=N/c1ncn(-c2ncc(C(F)(F)F)cc2Cl)n1	.	.	.	.	.
CCOc1ccc(OCCCCN2CCCC2)cc1	.	/	.	.	99
CCOC(=O)c1c(-c2ccc(C)cc2)csc1NC(=O)CCSc1nnc2ccccn12	.	.	.	.	.
CC(C)CCC(CC(C)O)c1n[nH]c(=S)n1-c1ccccc1 (stereo unspecified)	.	.	.	.	.
OCCNCc1cc(Br)ccc1OCc1ccc(Cl)cc1	.	/	.	.	93
COc1ccc(C(C)(C)C)cc1NC(=O)COC(=O)c1ccc([N+](=O)[O-])o1	.	.	.	.	.
SMILES	S1P4 ag	S1P3 antagonist	S1P4 antag	MDM2 E3 inh	L major viab
COc1cccc(Oc2cn[nH]c2-c2ccc(O)cc2O)c1	.	.	.	.	75
CC1CCN(C(=O)c2ccc(S(=O)(=O)Cc3ccccc3F)c([N+](=O)[O-])c2)CC1	.	.	.	.	93
Cc1cc(C)c(OC2(c3ccccc3)OC(=O)c3ccccc32)c(C)c1 (stereo unspecified)	.	/	.	.	.
CC1=CC(C)(C)N(S(=O)(=O)c2ccc(C)cc2)c2ccc(C)cc21	.	/	.	.	100
C#CCn1c(S(=O)(=O)Cc2ccc(F)cc2)nc(-c2ccccc2)c1-c1ccccc1	.	/	.	.	95.6
Cc1ccccc1/C=C\c1nc2ccccc2c(=O)n1Cc1ccccc1	.	.	.	.	99
COC(=O)/C=C/C(=O)Nc1cccc(C(F)(F)F)c1	.	.	.	.	.
O=C(/C=C/c1ccc(O)cc1)c1ccc(O)cc1O	.	.	.	/	85
CCN1C(=O)c2cccc3c(S(=O)(=O)NCCCN4CCOCC4)ccc1c23	.	.	.	.	78
COc1ccccc1NC(=S)N1CCN(C/C=C/c2ccccc2)CC1	.	.	.	.	67.3
COc1ccc(C(=O)Oc2ccc(C(=S)N3CCOCC3)cc2)cc1	.	.	.	.	.
COc1ccccc1C(=O)Nc1cc(Cl)ccc1O	.	/	.	.	.
CC1CCc2c(C(=O)Nc3ccc(N4CCOCC4)cc3)csc2C1 (stereo unspecified)	.	.	.	.	.
Cc1ccc(OCCN2CCN(C)CC2)c([N+](=O)[O-])c1	.	.	.	.	95.1
NC(=S)N=Nc1c(O)[nH]c2c(Br)cc(Br)cc12	.	.	.	.	.
COc1ccc(C(=O)NC2CC(C)(C)Cc3occc32)cc1 (stereo unspecified)	.	.	.	.	.
CCC1=NN(C(=O)CCc2ccc3c(c2)OCO3)C(O)(C(F)(F)F)C1 (stereo unspecified)	.	.	.	.	.
CC1CCN(CCOCCOc2ccc(Cl)cc2Br)CC1	.	/	.	.	101
Cc1ccc(C)c(OCCOCCN2CC(C)OC(C)C2)c1C (stereo unspecified)	.	/	.	.	91
Cc1cc(C)cc(N(C(=O)CCC(=O)Nc2ccccn2)C(C(=O)NC(C)C)c2ccc(O)cc2)c1 (stereo unspecified)	.	.	.	.	.
Cc1ccc2nc(SCC3CCCCO3)[nH]c2c1 (stereo unspecified)	.	.	.	/	/
COc1ccc(C(=O)N[C@H](C(=O)OCC(=O)NC(=O)c2cccn2C)C(C)C)cc1	.	.	.	.	.
Cc1ccccc1Cn1c(O)c(N=NC(=S)Nc2ccccc2F)c2ccccc21	.	.	.	.	76.1
Cc1cccc(N=Nc2ccc(O)c3ncccc23)c1	.	.	.	.	100
CCOC(=O)C1CCN(S(=O)(=O)c2ccc(Cl)cc2OC)CC1	.	/	.	.	.
SMILES	S1P4 ag	S1P3 antagonist	S1P4 antag	MDM2 E3 inh	L major viab
Cc1ccc(S(=O)(=O)c2cn(Cc3ccc(F)cc3)c3cc4c(cc3c2=O)OCO4)cc1	.	.	.	.	.
Cc1cccc(C(C)C)c1NC(=O)CN(C)Cc1cccc(F)c1	.	.	.	.	72
COC(=O)c1[nH]c2ccc(Br)cc2c1NC(=O)C(C)N1CCN(C2CCCCC2)CC1 (stereo unspecified)	.	.	.	.	100
CC1CCN(CC(O)COCCC23CC4CC(CC(C4)C2)C3)CC1 (stereo unspecified)	.	/	.	.	95
CC(=O)N(C)c1ccc(NC(=S)NCC(C)C)cc1	.	.	.	.	.
CCN(CC)S(=O)(=O)c1ccc(C)c(NC(=O)CNCCN(C(C)C)C(C)C)c1	.	.	.	.	.
